Results published in ChEMBL document CHEMBL4433206, “Novel Lysine-Based Thioureas as Mechanism-Based Inhibitors of Sirtuin 2 (SIRT2) with Anticancer Activity in a Colorectal Cancer Murine Model” (J Med Chem, 2019).
pIC50: −log10 of the molar value. Active and inactive are the calls of the source. No cut-off for these calls is given here.

Experiments:
[1] = biological target: T1, NAD-dependent protein deacetylase sirtuin-2 (Homo sapiens) (UniProt Q8IXJ6); test: Inhibition of SIRT2 in human HCT116 cells assessed as increase in alpha-tubulin acetylation at 25 uM incubated for 6 hrs by DAPI staining-based laser scanning confocal microscopic analysis; assay type: cell-based
T1 sequence (whole entry): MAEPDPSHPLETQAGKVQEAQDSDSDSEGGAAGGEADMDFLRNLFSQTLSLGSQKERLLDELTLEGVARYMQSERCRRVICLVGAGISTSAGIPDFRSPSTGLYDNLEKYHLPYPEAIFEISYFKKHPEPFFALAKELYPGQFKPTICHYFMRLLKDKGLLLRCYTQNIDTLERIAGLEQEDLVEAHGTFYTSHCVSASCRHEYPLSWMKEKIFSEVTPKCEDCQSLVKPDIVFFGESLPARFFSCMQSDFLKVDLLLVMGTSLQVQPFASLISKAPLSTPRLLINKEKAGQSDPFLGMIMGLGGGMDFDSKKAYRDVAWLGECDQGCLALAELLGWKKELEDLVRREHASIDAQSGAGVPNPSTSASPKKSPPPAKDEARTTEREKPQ
Method in brief: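 HCT116 cells were seeded at 400 000 on poly-D-lysine-coated glass-bottom dishes and grown 24 h. Cells were treated with DMSO or inhibitor for 6 h at 37 °C, fixed in ice-cold methanol, and blocked in TBS/0.1% Triton X-100/5% BSA. They were stained with anti-acetyl α-tubulin (1:100, overnight, 4 °C), then Cy3 anti-mouse, and mounted with DAPI. Imaging was by confocal microscopy.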

[2] = Cytotoxicity against human HME1 cells after 72 hrs by CellTiter-Blue assay; assay type: cell-based
Method in brief: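 Cells were seeded per well (HCT116 1000; MDA-MB-231, MDA-MB-468, NCI-H23, A549, SW948 2000; MCF7, BxPC-3, HME1 3000) and left 20 h at 37 °C. Inhibitor was added at 1–100 μM final for 72 h at 37 °C. CellTiter-Blue was then added for 4 h, and fluorescence was read at ex 560/em 590 nm.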

[3] = tested on: SW948; test: Potency index, ratio of TM GI50 to compound GI50 for growth inhibition of human SW948 cells; assay type: functional
[4] = biological target: T2, NAD-dependent protein deacetylase sirtuin-1 (Homo sapiens, UniProt Q96EB6); test: Inhibition of human SIRT1 deacetylase activity using acetylated H3K9 as substrate preincubated for 15 mins followed by substrate addition and measured after 3 mins by UV-HPLC analysis
T2 sequence (Q96EB6 whole entry): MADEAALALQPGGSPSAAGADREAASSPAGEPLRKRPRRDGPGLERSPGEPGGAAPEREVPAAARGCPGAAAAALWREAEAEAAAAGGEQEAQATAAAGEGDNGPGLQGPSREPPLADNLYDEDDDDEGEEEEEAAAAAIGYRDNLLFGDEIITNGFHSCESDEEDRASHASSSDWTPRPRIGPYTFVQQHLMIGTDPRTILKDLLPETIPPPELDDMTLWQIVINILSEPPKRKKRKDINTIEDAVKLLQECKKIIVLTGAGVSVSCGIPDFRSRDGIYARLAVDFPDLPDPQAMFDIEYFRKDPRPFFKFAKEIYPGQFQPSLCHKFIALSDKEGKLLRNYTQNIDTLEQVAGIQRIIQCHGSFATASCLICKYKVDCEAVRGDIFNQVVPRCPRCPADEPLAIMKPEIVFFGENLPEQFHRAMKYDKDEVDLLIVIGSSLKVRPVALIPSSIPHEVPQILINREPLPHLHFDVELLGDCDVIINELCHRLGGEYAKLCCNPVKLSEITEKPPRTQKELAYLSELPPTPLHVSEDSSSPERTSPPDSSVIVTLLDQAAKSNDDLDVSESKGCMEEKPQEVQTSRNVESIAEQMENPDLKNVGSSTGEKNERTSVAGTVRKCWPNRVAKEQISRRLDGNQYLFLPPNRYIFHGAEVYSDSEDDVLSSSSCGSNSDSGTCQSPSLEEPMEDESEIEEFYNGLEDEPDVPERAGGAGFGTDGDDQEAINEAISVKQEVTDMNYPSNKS

[5] = tested on: A549; test: Potency index, ratio of TM GI50 to compound GI50 for growth inhibition of human A549 cells; assay type: functional
[6] = biological target: T3, NAD-dependent protein deacetylase sirtuin-1 (Homo sapiens) (UniProt Q96EB6); test: Inhibition of SIRT1 in Trichostatin A treated human HCT116 cells assessed as increase in acetylated p53 K382 level at 10 to 50 uM after 6 hrs by Western blot analysis
T3 sequence (whole entry): T2 sequence (Q96EB6 whole entry)
Method in brief: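 HCT116 cells were seeded at 400 000 per well, grown 24 h, then cotreated with 400 nM TSA and inhibitor (25 μM, or 10–50 μM) for 6 h at 37 °C. Cells were lysed in 4% SDS buffer, pH 7.4. 50 μg of lysate was resolved by 12% SDS-PAGE and blotted for acetyl-p53 K382 antibody, with β-actin as loading control. Detection was by ECL.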

[7] = tested on: HCT-116; test: Potency index, ratio of TM GI50 to compound GI50 for growth inhibition of human HCT116 cells; assay type: functional
[8] = biological target: T4, NAD-dependent protein deacetylase sirtuin-3, mitochondrial (Homo sapiens, UniProt Q9NTG7); test: Inhibition of human SIRT3 assessed as reduction in deacetylase activity using acetylated H3K9 as substrate preincubated for 15 mins followed by substrate addition and measured after 15 mins by UV-HPLC analysis
T4 sequence (Q9NTG7 whole entry): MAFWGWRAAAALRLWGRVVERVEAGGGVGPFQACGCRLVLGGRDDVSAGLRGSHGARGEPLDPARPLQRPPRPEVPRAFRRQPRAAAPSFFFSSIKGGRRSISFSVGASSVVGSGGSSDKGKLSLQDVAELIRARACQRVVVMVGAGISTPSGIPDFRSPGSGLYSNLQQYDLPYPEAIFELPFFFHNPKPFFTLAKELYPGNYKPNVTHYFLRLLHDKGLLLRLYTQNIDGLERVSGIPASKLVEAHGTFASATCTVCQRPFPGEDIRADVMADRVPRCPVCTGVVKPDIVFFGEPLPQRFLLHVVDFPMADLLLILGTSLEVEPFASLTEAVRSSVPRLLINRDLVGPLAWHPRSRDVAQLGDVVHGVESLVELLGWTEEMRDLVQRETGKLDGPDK

[9] = tested on: HCT-116; test: Antitumor activity against human HCT116 cells harboring KRAS G13D mutant xenografted in NSG mouse assessed as tumor growth inhibition by measuring reduction in tumor weight at 25 mg/kg, ip administered daily for 12 days and measured post-last dose; assay type: functional, organism-based
Method in brief: (§1)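 NSG mice, female and male, about 4–8 weeks old, were implanted with 1 × 10⁶ HCT116 cells on both sides of the abdomen. Tumours grew 3–5 days until visible. Compound was given ip daily for 12 days in vehicle containing 10% DMSO and 10% Kolliphor EL (dosing solution 10 mg/mL); control mice received vehicle. Tumour volume was measured daily; tumours were excised and weighed on the last day. Unpaired two-tailed t-test.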

[10] = tested on: HCT-116; test: Antitumor activity against human HCT116 cells harboring KRAS G13D mutant xenografted in NSG mouse assessed as tumor growth inhibition by measuring reduction in tumor volume at 25 mg/kg, ip administered daily for 12 days and measured daily during compound dosing; assay type: functional, organism-based; method in brief: as §1

Structure (SMILES) | inhibition [1] | Activity [2] | RatioGI50 [3] | pIC50 [4] | RatioGI50 [5] | inhibition [6] | RatioGI50 [7] | pIC50 [8] | TGI [9] | TGI [10]
CCCCCCCCCCNC(=S)NCCCC[C@H](NC(=O)OCc1ccccc1)C(=O)Nc1ccccc1 | Active | Non-Toxic | 2 | < 3.70 | 2 | inactive | 2 | < 3.70 | – | –
CCCCCCCCNC(=S)NCCCC[C@H](NC(=O)OCc1ccccc1)C(=O)Nc1ccccc1 | Active | Non-Toxic | – | 4.96 | – | inactive | – | – | inactive | inactive
